Active and inactive are the calls of the source. No cut-off for these calls is given here.
Key:
[1] = Growth inhibition of mouse EAC cells at 50 ug/ml after 2 hrs using trypan blue staining by Neubauer hemocytometry; format: functional; details: Ehrlich, read-out: GI
Procedure, shortened: (§1)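 EAC cells at 2.5 × 10^5 cells/ml in PBS were exposed to three compound concentrations for 2 h at 37 °C in 5% CO2. An equal volume of trypan blue was then added. Stained (dead) and unstained cells were counted on a Neubauer haemocytometer, and percent dead cells was calculated per test.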

[2] = Antitumor activity against mouse EAC cells transplanted in Albino mouse assessed as increase in cell mortality rate at 10 mg/kg, po QD for 2 weeks using trypan blue staining by Neubauer hemocytometry relative to control; format: functional, Ehrlich
Procedure, shortened: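 Female albino mice given 0.2 ml EAC (1:50 dilution in saline of aliquot from stock mice) i.p.; dosed orally by gastric intubation in 10% DMSO daily for 2 weeks from day of inoculation, vehicle controls. At end, ascites collected after 0.2 ml saline i.p. under ether; alive/dead cells counted by trypan blue exclusion, percent dead per mouse; mean ± SE, LSD test.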

Ehrlich [3] = experiment: Antitumor activity against mouse EAC cells transplanted in Albino mouse assessed as decrease in total number of cells at 10 mg/kg, po QD for 2 weeks using trypan blue staining by Neubauer hemocytometry relative to control; format: functional, organism-based; set-up: dose 10 mg/kg
Procedure, shortened: (§2)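 Female albino mice each received 0.2 ml EAC ascites intraperitoneally (stock aliquot diluted 1:50 in saline). Dosing was 10 mg/kg in 10% DMSO by gastric intubation, daily for 2 weeks from the day of inoculation, against a 10% DMSO vehicle group (12 mice per group). At the end, under ether, 0.2 ml saline was given ip and ascites aspirated 1 min later. Aliquot volume was measured. Live and dead cells were counted by trypan blue on a Neubauer haemocytometer. Mean ± SE, LSD.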

Ehrlich [4] = experiment: Antitumor activity against mouse EAC cells transplanted in Albino mouse assessed as increase in number of dead cells at 10 mg/kg, po QD for 2 weeks using trypan blue staining by Neubauer hemocytometry relative to control; format: functional, organism-based; set-up: dose 10 mg/kg; procedure, shortened: as §2
[5] = Growth inhibition of mouse EAC cells at 25 ug/ml after 2 hrs using trypan blue staining by Neubauer hemocytometry; format: functional; details: Ehrlich, read-out: GI; procedure, shortened: as §1
Ehrlich [6] = experiment: Induction of apoptosis in mouse EAC cells transplanted in Albino mouse assessed as increase in p53 level at 10 mg/kg, po QD for 2 weeks […] relative to control; format: functional, organism-based; set-up: dose 10 mg/kg
[7] = Antitumor activity against mouse EAC cells transplanted in Albino mouse assessed as increase in survival at 10 mg/kg, po QD for 2 weeks relative to control; format: functional, Ehrlich
Procedure, shortened: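 Female albino mice inoculated i.p. with 0.2 ml 1:50 saline-diluted EAC; oral gavage in 10% DMSO daily between 10 and 12 AM for 2 successive weeks from inoculation day; vehicle-treated controls (12 mice per group). Survival percent = survived/total animals × 100.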

Ehrlich [8] = experiment: Induction of apoptosis in mouse EAC cells transplanted in Albino mouse assessed as decrease in Bcl-2 level in cytoplasm of cells at 10 mg/kg, po QD for 2 weeks […] relative to control; format: functional, organism-based; set-up: dose 10 mg/kg
Ehrlich [9] = experiment: Antitumor activity against mouse EAC cells transplanted in Albino mouse assessed as decrease in number of living cells at 10 mg/kg, po QD for 2 weeks using trypan blue staining by Neubauer hemocytometry relative to control; format: functional, organism-based; set-up: dose 10 mg/kg; procedure, shortened: as §2
[10] = Toxicity in Albino mouse assessed as mortality after 48 hrs; format: organism-based; details: in vivo
HepG2 = experiment: Cytotoxicity against human HepG2 cells after 48 hrs by sulforhodamine B assay; format: functional, cell-based
Procedure, shortened: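 HepG2 monolayers were treated with graded concentrations (0–100 range) for 48 h at 37 °C. Cells were then fixed and stained with sulforhodamine B, excess dye was removed with acetic acid, and bound dye was dissolved in Tris-EDTA for colorimetric reading. Survival fraction was plotted against concentration.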

[11] = Antitumor activity against mouse EAC cells transplanted in Albino mouse assessed as decrease in EAC-aliquot volume at 10 mg/kg, po QD for 2 weeks relative to control (Rvb= 5.77+/-0.39 ml); format: functional, Ehrlich; procedure, shortened: as §2
[12] = Growth inhibition of mouse EAC cells at 100 ug/ml after 2 hrs using trypan blue staining by Neubauer hemocytometry; format: functional; details: Ehrlich, read-out: GI; procedure, shortened: as §1

With `c1nc2nnnn2c2c1CCCC2` the inhibition of growth at 50 µg/mL [1] was 25%, the Activity [2] was 8.24% and the Activity (Ehrlich [3]) was “Active”. The Activity (Ehrlich [4]) was “Active”, the inhibition of growth at 25 µg/mL [5] was 10% and the Activity (Ehrlich [6]) was “Active”. For the same compound, the Activity [7] was 83.33%, the Activity (Ehrlich [8]) was “Active” and the Activity (Ehrlich [9]) was “Active”. For the same compound, the LD50 at 48 h [10] was 500 mg/kg, the Activity (HepG2) was “Dose-dependent effect” and the Activity [11] was 2.52 mL. For the same compound, the inhibition of growth at 100 µg/mL [12] was 45%.
